# CDK5 p35 inh: blocks human CDK5/p35 kinase activity. Q00535+Q15078. Recombinant CDK5/p35, ADP-Glo luminescence, 60 min. inhibition, % at 10 µM. hit rate 0.01% among 330,000;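 active means highest replicate inhibition of at least 50% and at least 75% of replicates reaching 50%; inconclusive means only one of the two criteria met; inactive means both criteria failed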
# GSK3 alpha inh: blocks human GSK-3 alpha kinase | hit rate 0.1% among 320,000 | ADP-Glo luminescence, 60 min | AID 2650 | inhibition, % at 10 µM;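 active means more than half of replicates show inhibition above 20%; inconclusive means some but at most half of replicates above 20% inhibition; inactive means no replicate shows inhibition above 20%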;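 further: GST-tagged GSK-3 alpha with peptide substrate and 25 µM ATP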
# GSK3beta inhib: human GSK3beta kinase inhibition | P49841 | GST-GSK3beta kinase, ADP-Glo luminescence, 60 min; active compounds read low | activity score (negative = inhibition), % at 10 µM | hit rate 0.038% among 300,000 | AID 2097;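 active means more than half of replicate wells score below -50%, meaning over 50% inhibition versus plate controls; inconclusive means some replicates but at most half score below -50%; inactive means no replicate scores below -50%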
# Target sequence (P49841 whole entry, looked up): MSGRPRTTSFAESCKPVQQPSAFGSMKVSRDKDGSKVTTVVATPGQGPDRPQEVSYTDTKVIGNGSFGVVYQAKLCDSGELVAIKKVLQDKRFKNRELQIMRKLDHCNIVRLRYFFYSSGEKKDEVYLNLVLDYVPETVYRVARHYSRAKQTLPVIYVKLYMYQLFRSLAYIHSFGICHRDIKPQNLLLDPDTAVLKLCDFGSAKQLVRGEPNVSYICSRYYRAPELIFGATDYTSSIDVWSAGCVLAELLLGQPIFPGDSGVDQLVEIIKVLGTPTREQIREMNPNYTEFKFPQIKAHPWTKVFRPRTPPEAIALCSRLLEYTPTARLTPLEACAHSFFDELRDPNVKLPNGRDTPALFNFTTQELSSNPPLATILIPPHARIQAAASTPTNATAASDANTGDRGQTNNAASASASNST
#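 Test system – GST-tagged human GSK3beta kinase, cell-free · Incubation – 60 min enzyme reaction, room temperature · Signal – ADP-Glo luminescence · Also added – peptide substrate and ATP at 25 µM · Controls – DMSO neutral wells and GW8510 at 20 µM as positive · Buffer or medium – Tris/MgCl2 kinase buffer · Measure – Luminescence-derived activity versus plate DMSO and GW8510 wells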
# Env fusion inh: blocks HIV Env-driven cell-cell fusion; HeLa-JRFL Env/CEM21 cell fusion, luciferase; inhibition, % at 12.3 µM; hit rate 1.1% among 360,000;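 active means mean replicate inhibition score of at least 50 and every replicate individually at or above 50; inconclusive means only one of the two criteria met; inactive means mean below 50 and not all replicates reaching 50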
# GSIS activator: primary screen for activators of insulin secretion dependent on glucose, INS-1E cells, GLuc reporter luminescence; activation, % at 16.6 µM; hit rate 0.61% among 370,000; INS-1E GLuc reporter insulin secretion, 2-3 h;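 active means lowest replicate activation of at least 40%, so every replicate reaches that level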
# STK33 inh: blocks human STK33 kinase activity; inhibition, % at 10 µM; Q9BYT3; AID 2661; hit rate 0.073% among 320,000; purified STK33, MBP phosphorylation, ADP-Glo luminescence;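 active means inhibition at or above 25%, using the most active replicate where run in duplicate; inactive means inhibition below 25%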
# A number is an active result; – = inactive; ? = inconclusive; · = no result shown; [ ] = dose if it differs, or a comment. This is a sample that favours compounds with a hit; in the whole collection about 1.4% have one here.
SMILES,CDK5 p35 inh,GSK3 alpha inh,GSK3beta inhib,Env fusion inh,GSIS activator,STK33 inh
C=CCOc1ccc(/C=C/C(=O)OCC(=O)NC2CCCCCCC2)cc1,–,–,–,60,–,–
CC(=O)c1c(C)[nH]c(C(=O)OCC(=O)Nc2ccc(C)cc2[N+](=O)[O-])c1C,–,–,–,88,–,–
CC(=O)c1cccc(NC(=O)COC(=O)c2ccc(S(C)(=O)=O)c([N+](=O)[O-])c2)c1,–,–,–,–,48.0,–
COc1cc(CN(C)c2ccc(S(=O)(=O)N3CCCC3)cn2)ccc1OC(F)F,–,·,·,–,44.3,·
COCC(=O)N1C[C@H](C)[C@H](OC)CN(C)C(=O)c2ccc(NC(=O)c3cnccn3)cc2OC[C@H]1C,·,·,·,·,–,·
C[C@H](CO)N1C[C@H](C)[C@@H](CN(C)S(=O)(=O)c2ccc(Cl)cc2)OCc2cn(nn2)CCCC1=O,·,·,·,–,–,·
O=c1oc(-c2ccccc2F)nc2scc(-c3ccccc3)c12,·,–,–,63.9,·,–
C[C@@H]1CN([C@H](C)CO)C(=O)Cc2cc(NC(=O)Cn3cnnn3)ccc2O[C@H]1CN(C)Cc1ccc(C(=O)Nc2ccccc2N)cc1,·,·,·,–,–,·
C[C@@H]1CN([C@@H](C)CO)C(=O)Cc2cc(NC(=O)CCC(F)(F)F)ccc2O[C@H]1CN(C)Cc1ccccc1,·,·,·,–,–,·
N#Cc1sc2nc(-c3ccccc3)cc(-c3ccco3)c2c1N,–,–,–,–,·,–
CO[C@@H]1CN(C)C(=O)c2cc(NC(=O)Cc3ccccc3)ccc2OC[C@H](C)N(C(C)=O)C[C@H]1C,·,·,·,–,–,·
C=CC(=O)N1C/C(=C/c2ccccc2)C(=O)/C(=C\c2ccccc2)C1,–,·,·,79,50,·
C[C@@H]1CN([C@H](C)CO)C(=O)c2cccc(NC(=O)Nc3cccc4ccccc34)c2O[C@H]1CN(C)C(=O)Nc1cccc2ccccc12,·,·,·,–,–,·
C[C@H](CO)N1C[C@H](C)[C@H](CN(C)Cc2ccccc2)Oc2ccc(NC(=O)Nc3cccc4ccccc34)cc2CC1=O,·,·,·,60[16.7 µM],–,·
Cc1cccc2cc3c(N)c(C#N)sc3nc12,–,–,–,91,·,–
CC(C)CC#Cc1cnc2c(c1)C(=O)N([C@@H](C)CO)C[C@H](C)[C@@H](CN(C)C(=O)Cc1ccncc1)O2,·,·,·,–,–,·
Cc1c(C(=O)NNC(=O)c2ccccc2O)oc2ccc(Br)cc12,–,–,–,–,–,–
COc1ccc(OCCCN(C)Cc2ccccc2)cc1,–,–,–,–,–,–
CCCC(=O)C1=C(SCC)CC(C)(C)C(C(=O)OC)C1=O (configuration not stated),–,–,–,·,·,–
Clc1ccc(/C=N/NC2=Nc3cccc4cccc2c34)cc1,–,·,–,–,98,·
CC(C)[C@@H]1CC[C@@H](C)C[C@H]1OC(=O)C[n+]1cc(-c2ccc(Cl)cc2)n2c1CCCCC2,–,–,–,82.7,·,–
Cc1ccc(N(C(=O)Cc2cccs2)C(C(=O)NC2CCCCC2)c2ccccn2)cc1C (configuration not stated),–,–,–,82,–,–
CCC(=O)Nc1ccc2c(c1)C(=O)N(C)C[C@@H](OC)[C@H](C)CN(C(=O)c1cccnc1)[C@@H](C)CO2,·,·,·,–,–,·
Cc1nn2c(nc(N3CCOCC3)c3ccccc32)c1C=C(C#N)C#N,–,–,–,·,41.1,–
C[C@H](O)[C@@H]1C(=O)N2CCc3c([nH]c4cccc(-c5ccccc5)c34)[C@@H]2C[C@@H]1N(C)C(=O)NC1CCCCC1,·,·,·,61,–,·
SMILES,CDK5 p35 inh,GSK3 alpha inh,GSK3beta inhib,Env fusion inh,GSIS activator,STK33 inh
CC1=NS(=O)(=O)NC(C)(C)C1,–,·,·,–,53,·
CN(C[C@H](Cc1ccccc1)N(C[C@H](Cc1ccccc1)N(CCC(C)(C)C)N=O)N=O)N=O,–,–,–,62,–,–
CC1CCN(c2c(NCC3CCC(C(=O)NCc4ccc(F)cc4)CC3)c(=O)c2=O)CC1 (configuration not stated),–,–,–,–,–,–
C[C@H]1CCCCO[C@H](CN(C)C(=O)Cc2ccccc2)[C@@H](C)CN([C@@H](C)CO)C(=O)c2cc(NS(=O)(=O)c3ccc(Cl)cc3)ccc2O1,·,·,·,–,–,·
C[C@@H]1CCCCO[C@H](CN(C)S(=O)(=O)c2ccc(F)cc2)[C@@H](C)CN([C@@H](C)CO)C(=O)c2cc(NS(C)(=O)=O)ccc2O1,·,·,·,–,–,·
Clc1ccc(CN(Cc2ccccc2)C(c2cccs2)c2nnnn2C2CCCC2)cc1 (configuration not stated),–,–,–,94,·,–
O=C(c1ccc(F)cc1)N1C[C@@H]2[C@H](c3ccccc31)[C@H](CO)N2C(=O)c1ccccc1,·,·,·,·,–,·
O=S(=O)(NCC[C@H]1CC[C@H](NS(=O)(=O)c2ccccc2Cl)[C@@H](CO)O1)c1ccc(F)cc1,·,·,·,–,–,·
O=C(C[C@@H]1C=C[C@@H](NC(=O)Nc2cc(F)ccc2F)[C@@H](CO)O1)Nc1ccccc1,·,·,·,–,–,·
C[C@H](CO)N1C[C@H](C)[C@@H](CN(C)S(=O)(=O)c2ccc(Cl)cc2)Oc2ccc(NC(=O)Nc3cccc4ccccc34)cc2CC1=O,·,·,·,–,–,·
CC1CCCCN1c1ncnc(N)c1[N+](=O)[O-] (configuration not stated),–,–,-68,–,–,–
COC(=O)Nc1ccc(=O)n(Cc2c(Cl)cccc2Cl)c1,–,–,–,50,·,–
CC(=O)Nc1ccc(N(CC(O)Cn2c3ccccc3c3ccccc32)S(=O)(=O)c2ccc(C)cc2)cc1 (configuration not stated),–,–,–,104.6,–,–
COc1ccc(CNc2nc3ccccc3s2)cc1OC,–,–,–,–,–,89
Cc1cc(NC(=O)CSc2nc3ccccc3c(=O)n2Cc2ccc(F)cc2)no1,–,–,–,–,·,–
COc1cccc(-c2csc3ncnc(Sc4nnnn4C)c23)c1,–,–,·,–,53,–
CCC(=O)Nc1ccc2c(c1)C(=O)N(C)[C@@H]1CC[C@H](CC(=O)N[C@@H](C)c3ccccc3)O[C@@H]1CO2,·,·,·,–,–,·
C[C@H](CO)N1C[C@H](C)[C@@H](CN(C)S(=O)(=O)c2ccccc2)Oc2cc(-c3cccc(F)c3)ccc2S1(=O)=O,·,·,·,–,–,·
CCOC(=O)c1cnc(SCC(=O)Nc2cc(OC)ccc2OC)nc1N,–,–,–,74,·,–
O=C(Nc1cccc(OC(F)(F)F)c1)C1Cc2c(-c3ccccc3Oc3ccccc3)ccnc2O1 (configuration not stated),·,·,·,59,·,·
COc1ccc2c3c([nH]c2c1)[C@@H](CO)N(C(=O)C1CCC1)CC31CN(C(=O)c2ccccn2)C1,·,·,·,·,–,·
O=C(C[C@H]1C[C@H]2c3cc(NS(=O)(=O)c4ccc(F)cc4)ccc3O[C@H]2[C@@H](CO)O1)NCc1ccccc1F,·,·,·,83[16.7 µM],–,·
CCCCCn1ccc(=O)c2c(C(F)(F)F)nccc21,–,–,–,51,·,–
O=C(C[C@H]1C=C[C@@H](NS(=O)(=O)c2ccc(F)cc2)[C@H](CO)O1)NCc1ccc(Cl)c(Cl)c1,·,·,·,–,–,·
